Published values pooled from the literature.
Protocols differ between the studies behind these lines.
Organism: Plasmodium falciparum
Observed: parasite growth

Compound	technique	strain	time	setting	IC50
NCCN(C(=O)c1ccc(Cl)cc1Cl)c1ccc(OCc2ccc(Cl)cc2)cc1	SYBR Green			blood stage	2810 nM
NCCCNc1nc2ccccc2n1Cc1ccccc1		NF54		blood stage	4090 nM
COc1nc2ccc(Br)cc2cc1[C@@H](c1ccccc1)[C@@](O)(CCN(C)C)c1cccc2ccccc12	SYBR Green			blood stage	1090 nM
C#CCCCCCCCCCCCC(O)CC(O)CO (stereo not shown)		W2		drug-resistant strain, blood stage	32.5 µg/mL
O=C(O)c1ccc(-n2nc(-c3ccccc3O)nc2-c2ccccc2O)cc1	SYBR Green			blood stage	47700 nM
Fc1ccc(-c2nc3c(N4CCCN(CC5CC5)CC4)nccc3[nH]2)cc1F		NF54		blood stage	20 nM
Clc1ccc2c(c1)nc(NCCNCc1ccccc1)n2Cc1ccccc1		NF54		blood stage	86 nM
COC1=CC(c2ccc[nH]2)=NC1=Cc1ccc(CCCCCCCCCCCO)[nH]1		D6		blood stage	59 nM
NCCCNc1nc2cc(Br)ccc2n1Cc1ccccc1		NF54		blood stage	382 nM
CC(=O)Nc1ccc(-c2ccc3ncc4c(c3c2)n(-c2cccc(C(F)(F)F)c2)c(=O)n4C)cn1	resazurin	3D7		gametocyte	< 100 nM
FC(F)(F)c1ccc(CNCCNc2nc3cc(Cl)ccc3n2Cc2ccccc2)cc1		NF54		blood stage	2780 nM
CC1=C(C)C(c2ccc[nH]2)=NC1=Cc1ccc(CCCCCCCCCC(C)O)[nH]1 (stereo not shown)		D6		blood stage	1080 nM
C[C@@H]1CC[C@H]2[C@@H](C)C(=O)O[C@@H]3O[C@@]4(C)CC[C@@H]1[C@]32OO4		D6		blood stage	0.0085 µg/mL
O[C@@H](c1cc(C(F)(F)F)nc2c(C(F)(F)F)cccc12)[C@H]1CCCCN1	SYBR Green			blood stage	17 nM
O=C(Nc1ccc2c(c1)B(O)OC2)Nc1ccc(F)c(C(F)(F)F)c1		NF54		blood stage	3100 nM
COc1ccc2[nH]c(-c3ccc(Cc4ccc(OC(F)(F)F)cc4)cc3)c(C)c(=O)c2c1		3D7		blood stage	> 350 nM
COC1=CC(c2ccc[nH]2)=NC1=Cc1ccc(CCCCCCCCCCCCO)[nH]1		D6		blood stage	38 nM
c1ccc(Cn2c(N3CCNCC3)nc3cc(-c4cc[nH]n4)ccc32)cc1		NF54		blood stage	> 10000 nM
Oc1cccc(C(Nc2nccs2)c2ccc3cccnc3c2O)c1 (stereo not shown)	SYBR Green			blood stage	1200 nM
C#CCCCCCCCCC=CCC(O)CC(O)CO (stereo not shown)		W2		drug-resistant strain, blood stage	> 47.6 µg/mL

Compound	technique	strain	time	setting	IC50
CCN(CC)CCCC(C)Nc1ccnc2cc(Cl)ccc12 (stereo not shown)		D6	72 h	blood stage	0.01 µg/mL
CC[C@@H](C)[C@H]1O[C@@H](c2c(O)c(-c3ccccc3)cn(O)c2=O)[C@H](C)C[C@@H]1C		W2	72 h	drug-resistant strain, blood stage	0.2 µg/mL
C[C@H]1[C@@H](O)O[C@@H]2O[C@@]3(C)CC[C@H]4[C@H](C)CC[C@@H]1[C@@]24OO3		3D7	72 h	blood stage	5.8 nM
C[C@@H]1CC[C@H]2[C@@H](C)C(=O)O[C@@H]3O[C@@]4(C)CC[C@@H]1[C@]32OO4		W2	72 h	drug-resistant strain, blood stage	0.0038 µg/mL
c1ccc(Oc2ccc(-c3cc(C4CCOCC4)[nH]n3)cc2)cc1	SYBR Green			blood stage	70200 nM
CCN(CC)CCCC(C)Nc1ccnc2cc(Cl)ccc12 (stereo not shown)					201 nM
CCN(CC)CCCC(C)Nc1ccnc2cc(Cl)ccc12 (stereo not shown)		D10	72 h		20 nM
COc1cc(NC(C)CCCNC(=O)c2cccc(C(=O)NCCCC(C)Nc3cc(OC)cc4cccnc34)n2)c2ncccc2c1.Cl (stereo not shown)		D6		blood stage	2.2 µg/mL
CS(=O)(=O)c1ccc2c(c1)nc(C1CCNCC1)n2Cc1ccccc1		NF54		blood stage	> 10000 nM
COc1cccc(N2CCN(C3=Nc4c(F)cccc4[C@H](CC(=O)O)N3c3cc(C(F)(F)F)ccc3OC)CC2)c1	SYBR Green			blood stage	9950 nM
CN1CCN(C2CCN(c3nccc4[nH]c(-c5cccc(C#N)c5)nc34)CC2)CC1		NF54		blood stage	< 100 nM
O=C(Nc1ccc(F)cc1C(=O)O)c1ccc(-c2ccccc2)cc1		NF54	48 h	blood stage	> 10000 nM
CCN(CC)CCCC(C)Nc1ccnc2cc(Cl)ccc12 (stereo not shown)		D6		blood stage	0.016 µg/mL
Clc1ccc2c(nc(N3CCNCC3)n2Cc2ccccc2)c1-c1ccccc1		NF54		blood stage	3650 nM
O=C(Nc1cc(F)ccc1C(=O)O)c1ccc(-c2ccccc2)cc1		NF54	48 h	blood stage	> 10000 nM
C/C=C/C=C/C=C/c1c(O)cc(CC=C(C)C)c(O)c1C=O		D6	72 h	blood stage	1.8 µg/mL
O=C(Nc1c(F)cccc1C(=O)O)c1cccc(-c2ccccc2)c1	resazurin	NF54	48 h	gametocyte	> 10000 nM
NC1CCN(c2nc3cc(Cl)ccc3n2Cc2ccccc2)CC1		NF54		blood stage	22 nM
Cc1ccc(-c2ccccc2C(=O)Nc2c(C)cccc2C(=O)O)cc1		NF54	48 h	blood stage	> 10000 nM
Cc1ccc2c(c1C)NC(=O)[C@]21NN=C(c2ccccc2)S1	SYBR Green			blood stage	960 nM
